pIC50: −log10 of the molar value.
Columns and labels:
[1] = Permeability of the compound by PAMPA; format: ADME; conditions: read-out: permeability
In short: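 Donor buffers were set to pH 5.0, 6.2 and 7.4 with NaOH, and ASB7.4 buffer was used as acceptor. Filters (0.45 pore, 125 μm thick) were lipid-coated. A 10 mM DMSO stock was diluted to 41.7 μM in donor buffer. The sandwich was incubated 4 h without stirring. Reference, donor and acceptor concentrations were read in duplicate by UV plate reader, and ratings were assigned from permeation velocity.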

[2] = molecular target: Sodium/hydrogen exchanger 1 (Homo sapiens, UniProt P19634); assay: Inhibition of NHE1 in human HT-29 cells assessed as intracellular pH change after 30 mins; format: cell-based
[3] = molecular target: Voltage-gated inwardly rectifying potassium channel KCNH2 (Homo sapiens, UniProt Q12809); assay: Inhibition of human ERG expressed in HEK 293 cells by PatchXpress assay; format: cell-based, HEK293
Rattus norvegicus = assay: Clearance in jugular and femoral vein precannulated Sprague-Dawley rat at 1 mg/kg, iv by LC/MS/MS analysis relative to hepatic blood flow; format: ADME, organism-based, Liver; set-up: dose 1 mg/kg, route intravenous; conditions: in vivo
[4] = Mean resident time in jugular and femoral vein precannulated Sprague-Dawley rat at 1 mg/kg, iv by LC/MS/MS analysis; format: ADME, organism-based; set-up: dose 1 mg/kg, route intravenous; conditions: in vivo
[5] = Oral bioavailability in jugular and femoral vein precannulated Sprague-Dawley rat plasma at 5 mg/kg by LC/MS/MS analysis; format: ADME, organism-based
[6] = Volume of distribution at steady state in jugular and femoral vein precannulated Sprague-Dawley rat at 1 mg/kg, iv by LC/MS/MS analysis; format: ADME, organism-based; set-up: dose 1 mg/kg, route intravenous; conditions: in vivo, read-out: Vdss
Cytochrome P450 2D6 = Cytochrome P450 2D6 (Homo sapiens, UniProt P10635); assay: Inhibition of CYP2D6 in human liver microsomes using 3-[2-(N,N-diethyl-N-methylamino)ethyl]-7- methoxy-4-methylcoumarin as substrate after 45 mins by LC/MS/MS analysis; format: ADME, Microsome
Cytochrome P450 2C9 = Cytochrome P450 2C9 (Homo sapiens, UniProt P11712); assay: Inhibition of CYP2C9 in human liver microsomes using 7-methoxy-4-(trifluoromethyl)-coumarin as substrate after 45 mins by LC/MS/MS analysis; format: ADME, Microsome
Cytochrome P450 2C19 = Cytochrome P450 2C19 (Homo sapiens, UniProt P33261); assay: Inhibition of CYP2C19 in human liver microsomes using 7-ethoxy-3-cyanocoumarin as substrate after 45 mins by LC/MS/MS analysis; format: ADME, Microsome
[7] = Metabolic stability in rat liver microsomes at 1 uM up to 60 mins by LC/MS/MS analysis relative to hepatic blood flow; format: ADME, Microsome; conditions: read-out: Stability
Cytochrome P450 3A4 = Cytochrome P450 3A4 (Homo sapiens, UniProt P08684); assay: Inhibition of CYP3A4 in human liver microsomes using 7-benzyloxy-4-(trifluoromethyl)-coumarin as substrate after 30 mins by LC/MS/MS analysis; format: ADME, Microsome
[8] = Metabolic stability in human liver microsomes at 1 uM up to 60 mins by LC/MS/MS analysis relative to hepatic blood flow; format: ADME, Microsome; conditions: read-out: Stability

Sodium/hydrogen exchanger 1, sequence (P19634 whole entry): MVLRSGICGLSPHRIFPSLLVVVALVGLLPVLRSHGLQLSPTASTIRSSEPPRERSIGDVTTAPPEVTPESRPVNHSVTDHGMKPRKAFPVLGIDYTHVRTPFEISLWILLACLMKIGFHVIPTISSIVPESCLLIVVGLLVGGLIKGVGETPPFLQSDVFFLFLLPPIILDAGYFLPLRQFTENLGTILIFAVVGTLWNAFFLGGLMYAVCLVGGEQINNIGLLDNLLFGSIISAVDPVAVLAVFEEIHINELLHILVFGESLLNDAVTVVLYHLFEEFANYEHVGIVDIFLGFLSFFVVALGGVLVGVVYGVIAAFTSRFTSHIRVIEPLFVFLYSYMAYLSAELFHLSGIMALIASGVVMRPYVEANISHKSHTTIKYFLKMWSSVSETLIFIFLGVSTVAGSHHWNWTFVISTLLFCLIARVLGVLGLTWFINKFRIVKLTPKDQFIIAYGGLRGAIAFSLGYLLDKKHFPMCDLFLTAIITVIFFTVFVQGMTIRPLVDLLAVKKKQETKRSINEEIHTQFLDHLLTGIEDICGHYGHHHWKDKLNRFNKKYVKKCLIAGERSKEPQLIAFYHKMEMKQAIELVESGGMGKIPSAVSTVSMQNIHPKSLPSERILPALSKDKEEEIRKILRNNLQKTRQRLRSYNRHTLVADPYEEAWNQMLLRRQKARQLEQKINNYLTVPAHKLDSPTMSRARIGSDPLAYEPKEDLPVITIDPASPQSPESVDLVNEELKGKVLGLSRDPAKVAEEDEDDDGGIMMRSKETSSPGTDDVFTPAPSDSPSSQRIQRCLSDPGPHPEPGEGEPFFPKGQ
Cytochrome P450 3A4, sequence (P08684 whole entry): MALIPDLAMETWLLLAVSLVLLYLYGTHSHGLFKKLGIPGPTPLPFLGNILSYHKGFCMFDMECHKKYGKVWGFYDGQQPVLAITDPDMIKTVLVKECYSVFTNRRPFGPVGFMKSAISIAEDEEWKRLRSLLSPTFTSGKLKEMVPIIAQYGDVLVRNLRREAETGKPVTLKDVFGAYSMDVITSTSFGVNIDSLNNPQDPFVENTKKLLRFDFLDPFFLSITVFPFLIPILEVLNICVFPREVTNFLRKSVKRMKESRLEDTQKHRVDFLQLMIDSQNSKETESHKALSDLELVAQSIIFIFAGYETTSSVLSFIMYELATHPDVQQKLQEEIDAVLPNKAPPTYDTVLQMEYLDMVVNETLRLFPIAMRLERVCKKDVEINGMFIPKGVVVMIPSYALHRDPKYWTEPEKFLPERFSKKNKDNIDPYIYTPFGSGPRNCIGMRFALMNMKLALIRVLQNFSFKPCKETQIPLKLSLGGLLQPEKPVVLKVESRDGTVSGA
Cytochrome P450 2C9, sequence (P11712 whole entry): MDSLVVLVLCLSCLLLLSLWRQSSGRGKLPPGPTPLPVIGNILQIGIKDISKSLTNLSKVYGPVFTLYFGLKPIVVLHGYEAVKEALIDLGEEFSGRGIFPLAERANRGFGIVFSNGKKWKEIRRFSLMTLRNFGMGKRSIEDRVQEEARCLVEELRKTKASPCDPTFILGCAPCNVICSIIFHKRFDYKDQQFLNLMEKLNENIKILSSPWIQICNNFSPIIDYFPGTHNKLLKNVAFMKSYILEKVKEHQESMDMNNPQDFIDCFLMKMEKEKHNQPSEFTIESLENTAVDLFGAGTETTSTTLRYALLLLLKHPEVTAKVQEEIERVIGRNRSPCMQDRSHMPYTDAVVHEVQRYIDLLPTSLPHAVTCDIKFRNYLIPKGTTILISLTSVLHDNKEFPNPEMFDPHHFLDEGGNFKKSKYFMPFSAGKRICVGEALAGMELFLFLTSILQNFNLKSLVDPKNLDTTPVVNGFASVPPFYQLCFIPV
Cytochrome P450 2C19, sequence (P33261 whole entry): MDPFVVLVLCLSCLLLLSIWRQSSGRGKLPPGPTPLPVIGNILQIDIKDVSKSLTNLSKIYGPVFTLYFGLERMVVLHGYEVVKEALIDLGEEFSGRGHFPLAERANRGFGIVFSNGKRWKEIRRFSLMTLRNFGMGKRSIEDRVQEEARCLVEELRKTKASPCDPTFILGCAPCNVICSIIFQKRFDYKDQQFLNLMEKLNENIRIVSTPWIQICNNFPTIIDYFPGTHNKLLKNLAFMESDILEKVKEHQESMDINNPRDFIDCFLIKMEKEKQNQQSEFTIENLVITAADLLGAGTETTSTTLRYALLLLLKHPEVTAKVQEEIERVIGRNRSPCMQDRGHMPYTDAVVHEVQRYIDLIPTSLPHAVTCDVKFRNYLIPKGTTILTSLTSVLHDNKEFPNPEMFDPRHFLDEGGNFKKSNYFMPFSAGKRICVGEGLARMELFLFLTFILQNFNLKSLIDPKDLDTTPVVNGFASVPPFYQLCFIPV
Cytochrome P450 2D6, sequence (P10635 whole entry): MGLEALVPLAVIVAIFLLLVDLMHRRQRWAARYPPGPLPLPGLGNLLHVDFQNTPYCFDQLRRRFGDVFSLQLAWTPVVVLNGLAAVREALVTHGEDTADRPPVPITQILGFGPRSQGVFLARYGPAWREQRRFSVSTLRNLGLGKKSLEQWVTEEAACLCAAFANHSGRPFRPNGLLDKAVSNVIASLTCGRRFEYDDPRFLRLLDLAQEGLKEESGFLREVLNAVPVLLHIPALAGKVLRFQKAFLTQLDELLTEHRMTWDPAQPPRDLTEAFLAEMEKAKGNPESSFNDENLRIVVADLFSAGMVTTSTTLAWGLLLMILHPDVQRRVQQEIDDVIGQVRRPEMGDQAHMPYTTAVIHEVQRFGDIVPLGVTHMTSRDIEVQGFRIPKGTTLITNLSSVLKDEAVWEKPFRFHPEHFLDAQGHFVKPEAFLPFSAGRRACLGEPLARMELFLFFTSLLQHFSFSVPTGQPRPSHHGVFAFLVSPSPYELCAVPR
Voltage-gated inwardly rectifying potassium channel KCNH2, sequence (Q12809 whole entry): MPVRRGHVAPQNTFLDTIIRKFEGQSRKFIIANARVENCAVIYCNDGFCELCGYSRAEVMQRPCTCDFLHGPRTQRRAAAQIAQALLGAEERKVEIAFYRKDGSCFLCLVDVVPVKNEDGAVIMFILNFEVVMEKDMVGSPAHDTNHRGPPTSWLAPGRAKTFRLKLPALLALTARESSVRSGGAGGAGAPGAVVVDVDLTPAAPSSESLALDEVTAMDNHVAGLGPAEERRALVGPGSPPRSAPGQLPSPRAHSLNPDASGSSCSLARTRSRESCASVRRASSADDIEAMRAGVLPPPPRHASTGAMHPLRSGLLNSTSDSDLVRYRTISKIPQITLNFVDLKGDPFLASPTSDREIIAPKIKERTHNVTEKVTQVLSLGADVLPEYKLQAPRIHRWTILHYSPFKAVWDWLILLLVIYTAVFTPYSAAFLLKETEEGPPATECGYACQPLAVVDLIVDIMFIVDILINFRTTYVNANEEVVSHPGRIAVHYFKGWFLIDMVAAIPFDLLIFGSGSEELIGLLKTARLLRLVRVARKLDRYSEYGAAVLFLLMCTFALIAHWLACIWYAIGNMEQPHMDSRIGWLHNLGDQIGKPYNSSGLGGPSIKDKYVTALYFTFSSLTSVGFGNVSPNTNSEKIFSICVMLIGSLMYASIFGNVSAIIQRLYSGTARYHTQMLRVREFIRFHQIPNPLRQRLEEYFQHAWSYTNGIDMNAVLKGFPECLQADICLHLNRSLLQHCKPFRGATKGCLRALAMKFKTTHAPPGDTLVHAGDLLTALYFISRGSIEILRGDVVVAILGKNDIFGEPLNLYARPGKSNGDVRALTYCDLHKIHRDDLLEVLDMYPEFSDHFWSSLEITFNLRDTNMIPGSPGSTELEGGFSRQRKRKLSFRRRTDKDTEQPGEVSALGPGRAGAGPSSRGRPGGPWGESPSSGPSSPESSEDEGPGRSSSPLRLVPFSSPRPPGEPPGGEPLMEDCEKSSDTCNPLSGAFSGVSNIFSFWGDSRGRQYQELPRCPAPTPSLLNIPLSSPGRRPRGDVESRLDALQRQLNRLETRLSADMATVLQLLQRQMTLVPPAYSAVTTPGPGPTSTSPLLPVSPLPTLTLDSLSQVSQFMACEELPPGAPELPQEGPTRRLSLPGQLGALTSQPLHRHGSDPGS

Row | SMILES | Papp [1] [×10⁻⁶ cm/s] | pIC50 [2] | pIC50 (Cytochrome P450 2D6) | pIC50 (Cytochrome P450 2C9) | pIC50 (Cytochrome P450 2C19) | hepatic extraction ratio at 1 h, 1 µM [7] | pIC50 (Cytochrome P450 3A4) | hepatic extraction ratio at 1 h, 1 µM [8] | other results
1 | CN(C)C(=O)c1ccc(C(=O)N2CCC(c3ccc(C(=O)NC(=N)N)cc3C(F)(F)F)CC2)cc1 | < 2 | 7.30 | – | – | – | – | – | – | –
2 | CC(=O)N1CCC(c2cc(C)c(C(=O)NC(=N)N)cc2C(F)(F)F)CC1 | – | 8.30 | – | – | – | – | – | – | pIC50 [3]: 5.15
3 | N=C(N)NC(=O)c1ccc(C2CCN(C(=O)c3ccc(-c4cnco4)cc3)CC2)c(C(F)(F)F)c1 | – | 6.99 | – | – | – | – | – | – | –
4 | CC(C)CC(=O)N1CCC(c2ccc(C(=O)NC(=N)N)cc2C(F)(F)F)CC1 | – | 7.33 | – | – | – | – | – | – | –
5 | CC(=O)N1CCC(c2cc(C)c(C(=O)NC(=N)N)cc2S(C)(=O)=O)CC1 | – | 7.82 | – | – | – | – | – | – | CL (Rattus norvegicus): 47%; MRT [4]: 21.6 min; bioavailability [5]: 4%; Vd [6]: 1 L/kg
6 | N=C(N)NC(=O)c1ccc(C2CCN(C(=O)c3ccc(O)nc3)CC2)c(C(F)(F)F)c1 | < 2 | 7.72 | < 4.52 | 4.54 | < 4.52 | 0.1 | < 4.52 | 0.18 | –
7 | Cn1cncc1C(=O)N1CCC(c2ccc(C(=O)NC(=N)N)cc2C(F)(F)F)CC1 | < 2 | 7.74 | < 4.52 | 4.60 | 4.82 | < 0.056 | 5.52 | 0.23 | –
8 | N=C(N)NC(=O)c1ccc(C2CCN(C(=O)c3cccnc3)CC2)c(C(F)(F)F)c1 | < 2 | 7.74 | < 4.52 | 4.89 | < 4.52 | < 0.06 | < 4.52 | 0.33 | –
9 | CC(=O)N1CCC(c2ccc(C(=O)NC(=N)N)cc2S(C)(=O)=O)CC1 | – | 7.66 | – | – | – | – | – | – | –
10 | CS(=O)(=O)c1ccc(C(=O)N2CCC(c3ccc(C(=O)NC(=N)N)cc3C(F)(F)F)CC2)cc1 | < 2 | 7.82 | < 4.52 | < 4.52 | < 4.52 | – | – | – | CL (Rattus norvegicus): 66%; bioavailability [5]: 15%
11 | N=C(N)NC(=O)c1ccc(C2CCN(C(=O)c3ccc(C(F)(F)F)cc3)CC2)c(C(F)(F)F)c1 | – | 6.49 | – | – | – | – | – | – | –
12 | N=C(N)NC(=O)c1cnn(-c2cccc3ncccc23)c1C1CC1 [ZONIPORIDE] | – | – | – | – | – | – | – | – | CL (Rattus norvegicus): 105%; MRT [4]: 36 min; bioavailability [5]: 5%; Vd [6]: 2.8 L/kg
13 | N=C(N)NC(=O)c1ccc(C2CCN(C(=O)c3ccc(F)cc3)CC2)c(C(F)(F)F)c1 | ≥ 2 | – | < 4.52 | 5.10 | 4.96 | 0.3 | 5.22 | 0.32 | –
14 | CNC(=O)c1ccc(C(=O)N2CCC(c3ccc(C(=O)NC(=N)N)cc3C(F)(F)F)CC2)cc1 | < 2 | 7.28 | – | – | – | – | – | – | –
15 | N=C(N)NC(=O)c1ccc(C2CCN(C(=O)c3ccccc3Cl)CC2)c(C(F)(F)F)c1 | – | 6.97 | – | – | – | – | – | – | –
16 | N=C(N)NC(=O)c1ccc(C2CCN(C(=O)c3ccc(S(N)(=O)=O)cc3)CC2)c(C(F)(F)F)c1 | < 2 | 7.85 | < 4.52 | 4.80 | < 4.52 | 0.07 | 4.62 | 0.24 | –
17 | CC(C)c1ccc(C(=O)NC(=N)N)cc1S(C)(=O)=O [CARIPORIDE] | – | – | – | – | – | – | – | – | CL (Rattus norvegicus): 82%; MRT [4]: 24 min; bioavailability [5]: 37%; Vd [6]: 1.3 L/kg
18 | CNS(=O)(=O)c1ccc(C(=O)N2CCC(c3ccc(C(=O)NC(=N)N)cc3C(F)(F)F)CC2)cc1 | < 2 | 7.52 | – | – | – | – | – | – | –
19 | COc1ccc(C(=O)N2CCC(c3ccc(C(=O)NC(=N)N)cc3C(F)(F)F)CC2)cc1 | ≥ 2 | 6.88 | – | – | – | – | – | – | –
20 | N=C(N)NC(=O)c1ccc(C2CCN(C(=O)c3ccccc3)CC2)c(C(F)(F)F)c1 | ≥ 2 | 7.17 | < 4.52 | 5.15 | 5.30 | 0.46 | < 4.52 | 0.67 | –
21 | COc1cc(C2CCN(C(C)=O)CC2)c(C(F)(F)F)cc1C(=O)NC(=N)N | – | 7.72 | – | – | – | – | – | – | –
22 | N=C(N)NC(=O)c1ccc(C2CCN(C(=O)C3CC3)CC2)c(C(F)(F)F)c1 | ≥ 2 | – | 4.77 | 5.22 | 5.30 | < 0.056 | 4.80 | < 0.11 | –

Row | SMILES | Papp [1] [×10⁻⁶ cm/s] | pIC50 [2] | pIC50 (Cytochrome P450 2D6) | pIC50 (Cytochrome P450 2C9) | pIC50 (Cytochrome P450 2C19) | hepatic extraction ratio at 1 h, 1 µM [7] | pIC50 (Cytochrome P450 3A4) | hepatic extraction ratio at 1 h, 1 µM [8] | other results
23 | N#Cc1ccccc1C(=O)N1CCC(c2ccc(C(=O)NC(=N)N)cc2C(F)(F)F)CC1 | ≥ 2 | 7.21 | 5.00 | 5.40 | 4.80 | < 0.06 | < 4.52 | 0.4 | –
24 | CS(=O)(=O)c1ccccc1C(=O)N1CCC(c2ccc(C(=O)NC(=N)N)cc2C(F)(F)F)CC1 | – | 7.24 | – | – | – | – | – | – | –
25 | CS(=O)(=O)c1cccc(C(=O)N2CCC(c3ccc(C(=O)NC(=N)N)cc3C(F)(F)F)CC2)c1 | < 2 | 7.22 | < 4.52 | < 4.52 | < 4.52 | 0.14 | < 4.52 | 0.15 | –
26 | N=C(N)NC(=O)c1ccc(C2CCN(C(=O)c3cccc(Cl)c3)CC2)c(C(F)(F)F)c1 | – | 6.41 | – | – | – | – | – | – | –
27 | N=C(N)NC(=O)c1ccc(C2CCN(C(=O)c3ccc(O)cc3)CC2)c(C(F)(F)F)c1 | < 2 | 7.68 | – | – | – | 0.11 | – | 0.27 | –
28 | CCCC(=O)N1CCC(c2ccc(C(=O)NC(=N)N)cc2C(F)(F)F)CC1 | – | 7.54 | – | – | – | – | – | – | –
29 | N=C(N)NC(=O)c1ccc(C2CCN(C(=O)c3ccc(C(N)=O)cc3)CC2)c(C(F)(F)F)c1 | < 2 | 7.59 | 4.92 | 5.40 | 4.55 | < 0.056 | 4.61 | 0.24 | –
30 | N=C(N)NC(=O)c1ccc(C2CCN(C(=O)c3ccncc3)CC2)c(C(F)(F)F)c1 | ≥ 2 | 7.74 | 4.96 | 6.40 | 7.22 | 0.12 | < 4.52 | < 0.11 | –
31 | CC(C)C(=O)N1CCC(c2ccc(C(=O)NC(=N)N)cc2C(F)(F)F)CC1 | ≥ 2 | 7.55 | < 4.52 | 5.15 | – | 0.39 | 6.40 | < 0.11 | –
32 | N=C(N)NC(=O)c1ccc(C2CCN(C(=O)c3ccc(-n4ccnc4)cc3)CC2)c(C(F)(F)F)c1 | – | 7.19 | – | – | – | – | – | – | –
33 | N=C(N)NC(=O)c1ccc(C2CCN(C(=O)c3ccc(-c4ccccc4)cc3)CC2)c(C(F)(F)F)c1 | – | 5.33 | – | – | – | – | – | – | –
34 | Cc1cc(C(=O)N2CCC(c3ccc(C(=O)NC(=N)N)cc3C(F)(F)F)CC2)nn1C | < 2 | 7.57 | – | – | – | 0.78 | – | 0.68 | –
35 | CCC(=O)N1CCC(c2ccc(C(=O)NC(=N)N)cc2S(C)(=O)=O)CC1 | – | 7.54 | – | – | – | – | – | – | –
36 | N=C(N)NC(=O)c1ccc(C2CCN(C(=O)c3ccccn3)CC2)c(C(F)(F)F)c1 | ≥ 2 | 7.74 | 4.57 | 5.52 | 4.59 | < 0.06 | < 4.52 | 0.49 | –
37 | N=C(N)NC(=O)c1ccc(C2CCN(C(=O)c3ccc[nH]3)CC2)c(C(F)(F)F)c1 | – | 7.35 | – | – | – | – | – | – | –
38 | N=C(N)NC(=O)c1ccc(N2CCN(C(=O)c3ccc[nH]3)CC2)c(C(F)(F)F)c1 [SABIPORIDE] | – | 7.55 | – | – | 5.05 | – | 5.15 | – | CL (Rattus norvegicus): 24%; MRT [4]: 78 min; bioavailability [5]: 42%; Vd [6]: 1.3 L/kg
39 | Cc1cc(-n2cccc2)c(S(C)(=O)=O)cc1C(=O)NC(=N)N [ENIPORIDE] | – | – | – | – | – | – | – | – | CL (Rattus norvegicus): 28%; MRT [4]: 24 min; bioavailability [5]: 65%; Vd [6]: 0.5 L/kg
40 | N=C(N)NC(=O)c1ccc(C2CCN(C(=O)c3ccc(Cl)cc3)CC2)c(C(F)(F)F)c1 | – | 6.51 | – | – | – | – | – | – | –
41 | N=C(N)NC(=O)c1ccc(C2CCN(C(=O)c3cccc(-c4cnco4)c3)CC2)c(C(F)(F)F)c1 | – | 7.48 | – | – | – | – | – | – | –
42 | N=C(N)NC(=O)c1ccc(C2CCN(C(=O)C3CCCC3)CC2)c(C(F)(F)F)c1 | – | 7.19 | – | – | – | – | – | – | –
43 | CN(C)S(=O)(=O)c1ccc(C(=O)N2CCC(c3ccc(C(=O)NC(=N)N)cc3C(F)(F)F)CC2)cc1 | ≥ 2 | – | – | – | – | – | – | – | –
44 | CC(C)(C)C(=O)N1CCC(c2ccc(C(=O)NC(=N)N)cc2C(F)(F)F)CC1 | ≥ 2 | 7.14 | < 4.52 | 4.77 | – | – | – | – | CL (Rattus norvegicus): 29%; MRT [4]: 90 min; Vd [6]: 1.8 L/kg
